Results from different studies.
Compare with care: the assays were run in different laboratories.
SLC22A11: Solute carrier family 22 member 11 (SLC22A11, Homo sapiens, UniProt Q9NSA0)
GIPR: Gastric inhibitory polypeptide receptor (GIPR, Homo sapiens, UniProt P48546)

SMILES | target | read-out | mode | method | concentration | measurement | result
c1cncc([C@@H]2CCCN2)c1 | 5-hydroxytryptamine receptor 3A (HTR3A, Homo sapiens, UniProt P46098) | ligand displacement |  | radioligand | 50 µM | inhibition | -3.09%
CC(C)CC(=O)OC[C@H]1O[C@@](C#N)(c2ccc3c(N)ncnn23)[C@H](O)[C@@H]1O | Alpha-2A adrenergic receptor (ADRA2A, Homo sapiens, UniProt P08913) | cell-free assay |  |  | 20 µM | inhibition | 6%
CN1CCC[C@H]1c1cccnc1 | Delta-type opioid receptor (OPRD1, Homo sapiens, UniProt P41143) | ligand displacement |  |  | 50 µM | inhibition | -7.8%
Cn1c(=O)c2[nH]cnc2n(C)c1=O | SLC22A11 | transporter uptake | inhibitor |  | 25 µM | inhibition | 81.6%
CC[C@H](C)[C@H](NC(=O)[C@H](CO)NC(=O)[C@H](Cc1ccc(O)cc1)NC(=O)[C@H](CC(=O)O)NC(=O)[C@H](CO)NC(=O)[C@@H](NC(=O)[C@H](Cc1ccccc1)NC(=O)[C@@H](NC(=O)CNC(=O)[C@H](CCC(=O)O)NC(=O)CCNC(=O)C1(c2ccc(Cl)cc2)CCOCC1)[C@@H](C)O)[C@@H](C)CC)C(=O)N[C@@H](C)C(=O)N[C@@H](CCSC)C(=O)N[C@@H](CC(=O)O)C(=O)N[C@@H](CCCCN)C(=O)N[C@H](C(=O)N[C@@H](Cc1c[nH]cn1)C(=O)N[C@@H](CCC(N)=O)C(=O)N[C@@H](CCC(N)=O)C(=O)N[C@@H](CC(=O)O)C(=O)N[C@@H](Cc1ccccc1)C(=O)N[C@H](C(=O)N[C@@H](CC(N)=O)C(=O)N[C@@H](Cc1c[nH]c2ccccc12)C(=O)N[C@@H](CC(C)C)C(=O)N[C@@H](CC(C)C)C(=O)N[C@@H](C)C(=O)N[C@@H](CCC(N)=O)C(=O)NCC(=O)N1CCC[C@H]1C(=O)N[C@@H](CO)C(=O)N[C@@H](CO)C(=O)NCC(=O)N[C@@H](C)C(=O)N1CCC[C@H]1C(=O)N1CCC[C@H]1C(=O)N1CCC[C@H]1C(=O)N[C@@H](CO)C(=O)N[C@@H](CCCCN)C(N)=O)C(C)C)[C@@H](C)CC | GIPR | β-arrestin recruitment | agonist |  |  | Emax | 14%
[2H]c1c([2H])c([C@]2([2H])CCCN2C(=O)C(C)(C)Oc2ccc3cn[nH]c3c2)c([2H])c([2H])c1C([2H])([2H])[2H] | Receptor tyrosine-protein kinase erbB-2 (ERBB2, Homo sapiens, UniProt P04626) | binding |  | competition with immobilised ligand | 1 µM | remaining binding | 83%
CCCCCCCCCc1ccc(OCCOCCOCCOCCOCCOCCOCCOCCOCCO)cc1 | SLC22A11 | transporter uptake | inhibitor |  | 25 µM | inhibition | 79.9%
CC[C@H](C)[C@H](NC(=O)[C@H](CO)NC(=O)[C@H](Cc1ccc(O)cc1)NC(=O)[C@H](CC(=O)O)NC(=O)[C@H](CO)NC(=O)[C@@H](NC(=O)[C@H](Cc1ccccc1)NC(=O)[C@@H](NC(=O)CNC(=O)[C@H](CCC(=O)O)NC(=O)[C@@H](C)NC(=O)[C@@H](N)Cc1ccc(O)cc1)[C@@H](C)O)[C@@H](C)CC)C(=O)N[C@@H](C)C(=O)N[C@@H](CCSC)C(=O)N[C@@H](CC(=O)O)C(=O)N[C@@H](CCCCN)C(=O)N[C@H](C(=O)N[C@@H](Cc1c[nH]cn1)C(=O)N[C@@H](CCC(N)=O)C(=O)N[C@@H](CCC(N)=O)C(=O)N[C@@H](CC(=O)O)C(=O)N[C@@H](Cc1ccccc1)C(=O)N[C@H](C(=O)N[C@@H](CC(N)=O)C(=O)N[C@@H](Cc1c[nH]c2ccccc12)C(=O)N[C@@H](CC(C)C)C(=O)N[C@@H](CC(C)C)C(=O)N[C@@H](C)C(=O)N[C@@H](CCC(N)=O)C(=O)NCC(=O)N1CCC[C@H]1C(=O)N[C@@H](CO)C(=O)N[C@@H](CO)C(=O)NCC(=O)N[C@@H](C)C(=O)N1CCC[C@H]1C(=O)N1CCC[C@H]1C(=O)N1CCC[C@H]1C(=O)N[C@@H](CO)C(=O)N[C@@H](CCCCN)C(N)=O)C(C)C)[C@@H](C)CC | GIPR | β-arrestin recruitment | agonist |  |  | Emax | 103%
